This passage reports cytotoxicity results from ChEMBL document CHEMBL4513216, “Probing the Open Global Health Chemical Diversity Library for Multistage-Active Starting Points for Next-Generation Antimalarials” (ACS Infect Dis, 2020).

The data set in a line: Toxicity liver stage against HepG2, at 10uM. In kind it is cell-based. Also on record: test concentration 10 uM, cell line HepG2-A16-CD81EGFP. As to conditions: human, HepG2-A16-CD81EGFP cells; read-out: INHIBITION
The gist of the method:
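Uninfected HepG2-A16-CD81EGFP cells, 3 × 10^3 per well, 1536-well, plated on prespotted compound at 10 μM final, parasite-free screening media added to match infected plates; puromycin 10 μM positive, DMSO 0.5% negative; run in parallel with 48 h PbLuc assay at 37 °C, 5% CO2; viability by CellTiter-Glo luminescence, normalized to controls.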
Consider `O=S(=O)(C1CC1)N1CCC2(CCCN(Cc3ccccn3)C2)C1` (configuration not stated), for which the cytotoxicity at 10 µM is -0.336%.

As to `CC(=O)N1CCCC(c2ccc(Nc3nc(C)cc(C)n3)cn2)C1` (configuration not stated), the cytotoxicity at 10 µM is -4.09%.

As to `COc1cc(C(=O)N2CC(Oc3ccccc3Cl)C2)ccn1`, the cytotoxicity at 10 µM is -3.52%.

Turning to `Cc1noc(C)c1-c1ccnc(C2CCN(S(=O)(=O)N(C)C)CC2)c1`, the cytotoxicity at 10 µM is -25%.

Consider `Cc1ccsc1CNC(=O)c1ccc(N2CCOC2=O)cc1`, for which the cytotoxicity at 10 µM was 22.2%.

As to `COC(=O)C(C)(C)NC(=O)C1CC(=O)N(CC(F)(F)F)C1` (configuration not stated), the cytotoxicity at 10 µM is -141%.

Regarding `Cc1c(Cl)c(C(=O)N2CC[C@H](N3CCOCC3)[C@H](CCCO)C2)nn1C`, the cytotoxicity at 10 µM is -148%.

Turning to `Cc1ccc(C(=O)N2CCC3(CC2)CC(c2ccccc2)C(=O)N3)cn1` (configuration not stated), the cytotoxicity at 10 µM was -7.42%.

In the case of `CCN1CCNC(=O)C12CCN(C(=O)Cc1ccccn1)CC2`, the cytotoxicity at 10 µM was 4.71%.

Regarding `O=C1CC(NS(=O)(=O)c2ccc(Cl)cc2)CN1` (configuration not stated), the cytotoxicity at 10 µM was found to be 6.66%.

As for `O=C(O)c1nc(SCc2ccc(F)cc2)ncc1Br`, the cytotoxicity at 10 µM is -3.11%.

Consider `CCOc1cc(C(=O)NS(C)(=O)=O)cc(-c2ccccc2)c1OC`, for which the cytotoxicity at 10 µM turned out to be 12.5%.

With `O=C(c1n[nH]c(=O)c2ccccc12)N1CCCC1Cn1cccn1` (configuration not stated), the cytotoxicity at 10 µM is -0.743%.

`COCCO[C@H]1CCN(C(=O)c2ccsc2)[C@H]1Cc1cnn(C)c1`: the cytotoxicity at 10 µM is -72.8%.

As to `CCc1ccc(S(=O)(=O)Nc2ccncc2)s1`, the cytotoxicity at 10 µM worked out at 0.453%.

Consider `N#CCCNC(=O)CN1CC(n2cccn2)C1`, for which the cytotoxicity at 10 µM is -7.29%.

On to `CCS(=O)(=O)Nc1ccn(Cc2c(F)cccc2Cl)n1`, for which the cytotoxicity at 10 µM came to 7.77%.

Regarding `CN1C(=O)C(C)(C)COc2cc(NS(=O)(=O)c3ccccc3)ccc21`, the cytotoxicity at 10 µM is -7.89%.

On to `COCCNC(=O)CN1CCN(c2nc(C)cs2)CC1`, for which the cytotoxicity at 10 µM is -13.2%.

Consider `O=C(c1ccoc1)N1CC[C@@H]2O[C@H](COCc3ccccn3)CC[C@@H]21`, for which the cytotoxicity at 10 µM is 5.48%.

Regarding `OC(CN1CCN(Cc2ccccc2)CC1)C1CC1` (configuration not stated), the cytotoxicity at 10 µM was 3.3%.

Turning to `CO[C@H]1CN(Cc2ccc(F)cc2)CC[C@@]12CCCO2`, the cytotoxicity at 10 µM is -24.5%.

Turning to `CCN(Cc1ccncc1)CC1(O)CCN(C(=O)c2ccccc2C)C1` (configuration not stated), the cytotoxicity at 10 µM is -22%.

Take `O=C1CN(C(=O)c2ccc(Cl)cc2)CC(O)CN1Cc1cccs1` (configuration not stated): the cytotoxicity at 10 µM turned out to be 0.331%.

In the case of `Cc1ccsc1C(=O)N1CC[C@H]2CO[C@H](CN(C)C)[C@H]2C1`, the cytotoxicity at 10 µM stood at 2.93%.

As to `CCn1c(Cn2cncn2)nnc1C1CCN(Cc2ccc(C)o2)CC1`, the cytotoxicity at 10 µM was -12.9%.

As to `CC(C)(C)OC(=O)N1CCCN(Cc2ccon2)c2ccccc21`, the cytotoxicity at 10 µM came out at 11.1%.

Take `Cc1nn(C)c(C)c1CN(C(=O)c1cc(Cl)c[nH]c1=O)C(C)C`: the cytotoxicity at 10 µM was -3.25%.

With `COCC(C)(CCO)NC(=O)Nc1c(F)cccc1Br` (configuration not stated), the cytotoxicity at 10 µM is 3.79%.

Take `Cc1nc(CN2CCCC2Cn2cccn2)nc2ccccc12` (configuration not stated): the cytotoxicity at 10 µM was -51.7%.

For the compound `Cc1nccc(CN2CC[C@H](Oc3cccc(F)c3)[C@@](C)(O)C2)n1`, the cytotoxicity at 10 µM is 2.84%.

As to `COc1cccc2c3c(c(=O)[nH]c12)CCC(C)(C)O3`, the cytotoxicity at 10 µM is -1.43%.

`COc1c(CNCc2ccccc2-n2ccnc2)c(C)nn1C`: the cytotoxicity at 10 µM is 18.7%.

Take `CC(NC(=O)Nc1ccccc1CN1CCOCC1)c1nccs1` (configuration not stated): the cytotoxicity at 10 µM was determined as 2.1%.

As to `CCC(C)(O)CNc1ccc(S(=O)(=O)C(F)F)cc1` (configuration not stated), the cytotoxicity at 10 µM came to 12.2%.

On to `CCN(Cc1nccs1)Cc1cc(Cl)ccc1OC`, for which the cytotoxicity at 10 µM was -1.06%.

Turning to `Cc1csc(N2CCN(C(=O)NCCNc3ncccn3)CC2)n1`, the cytotoxicity at 10 µM is -18.8%.

Consider `Cc1nn(C)c(N(C)C)c1CNC1CCc2c(Cl)cccc21` (configuration not stated), for which the cytotoxicity at 10 µM was -7.07%.

On to `COc1cc(CNC(C)c2cccc(Cl)c2)cc(OC)c1OC` (configuration not stated), for which the cytotoxicity at 10 µM is 5.02%.

Regarding `CC(c1ccc(Cl)cc1)N1CCN(CCS(C)(=O)=O)CC1` (configuration not stated), the cytotoxicity at 10 µM was -20.3%.

Take `CN(C)CCOCc1cncc2c1CCN(C(=O)C1CCOCC1)C2`: the cytotoxicity at 10 µM was -1.87%.

As for `COCC(=O)Nc1ccccc1Sc1c(C)n[nH]c1C`, the cytotoxicity at 10 µM is -10.2%.

In the case of `Cc1nnc(SCC(=O)NCC(c2ccccc2Cl)N(C)C)s1` (configuration not stated), the cytotoxicity at 10 µM is 2.67%.

Turning to `O=C(NCC1(CO)CC1)NC(c1nccs1)C1CC1` (configuration not stated), the cytotoxicity at 10 µM was 1.23%.

In the case of `CCc1cnc(N2CCN(CC(=O)Nc3c(C)n[nH]c3C)CC2)s1`, the cytotoxicity at 10 µM was -2.69%.

As for `COc1ccc(-c2noc(CN3CCN(c4cnccn4)CC3)n2)cc1`, the cytotoxicity at 10 µM was found to be 6.58%.

For `CCN(Cc1nnnn1C1CC1)c1cc(C)ccc1C`, the cytotoxicity at 10 µM came to 9.21%.

In the case of `O=C(Nc1ccccn1)C1CCN(C(=O)COc2ccccc2F)C1` (configuration not stated), the cytotoxicity at 10 µM was -24.6%.

Take `COc1ncccc1CNC(=O)c1c[nH]c(=O)c(Br)c1`: the cytotoxicity at 10 µM was -2.62%.

As to `Cc1cn[nH]c1C1COCCN1Cc1c[nH]cn1` (configuration not stated), the cytotoxicity at 10 µM was -1.3%.

Turning to `N#Cc1ccsc1NC(=O)CN1CCOC(Cn2cccn2)C1` (configuration not stated), the cytotoxicity at 10 µM was -5.66%.

Turning to `O=S(=O)(c1ccc2c(c1)OCCO2)N1CCC(OCc2ccccn2)C1` (configuration not stated), the cytotoxicity at 10 µM is -1.18%.

For `O=C(C1CCCO1)N1CCC2(CC1)COCCN(Cc1cccnc1)C2` (configuration not stated), the cytotoxicity at 10 µM is -108%.

With `Cc1oc(C(=O)O)cc1S(=O)(=O)Nc1ccc(Cl)c(F)c1`, the cytotoxicity at 10 µM is -5.92%.

As to `COc1ccc(C)cc1CN(C)Cc1nc2c(cnn2C)c(=O)[nH]1`, the cytotoxicity at 10 µM is -5.33%.

Take `Cc1nc(CCCNC(=O)c2coc(CN3CCOCC3)c2)sc1C`: the cytotoxicity at 10 µM was -2.11%.

In the case of `CS(=O)(=O)Nc1ccn(Cc2cccc(F)c2)n1`, the cytotoxicity at 10 µM was found to be 13.1%.

With `CCc1nc(CN(CC(N)=O)C(C)C)cs1`, the cytotoxicity at 10 µM was -8.62%.

Take `CCC1CCCCN1Cc1ncc(-c2ccc(OC)cc2)o1` (configuration not stated): the cytotoxicity at 10 µM turned out to be 8.57%.

For the compound `CO[C@H]1CCN(S(=O)(=O)c2cn(C)cn2)[C@H]1Cc1cccnc1`, the cytotoxicity at 10 µM is -9.31%.

`COCCN(Cc1ccccn1)C(=O)C1CCCCCN1C` (configuration not stated): the cytotoxicity at 10 µM was 6.32%.

`CCc1ccc(-c2cn3c(C(=O)N[C@H](C(N)=O)[C@@H](C)O)csc3n2)cc1`: the cytotoxicity at 10 µM was 7.69%.

`COCC[C@]1(O)CCN(CC(=O)NCc2ccccc2C)C[C@H]1C`: the cytotoxicity at 10 µM is -5.31%.

With `O=C(c1cccc(-n2cccn2)c1)N1CCCOC(CN2CCCC2)C1` (configuration not stated), the cytotoxicity at 10 µM is -7.33%.

Regarding `COCCn1c(C(=O)NCC(C)C(=O)O)cc2ccccc21` (configuration not stated), the cytotoxicity at 10 µM came out at 2.64%.

For the compound `Cn1nnc2c1C(COCc1ccccn1)CN(C(=O)c1cccs1)C2` (configuration not stated), the cytotoxicity at 10 µM is -11.2%.

As for `CN(C)c1ccc(CNC(=O)Nc2ccc(S(=O)(=O)C(F)F)cc2)cc1`, the cytotoxicity at 10 µM is 9.25%.

With `O=C(NCCNC(=O)C1CC1)c1cnc(-c2ccccc2)nc1`, the cytotoxicity at 10 µM came out at 12.3%.

As for `CCN(CC(=O)NC(C)C)S(=O)(=O)N1CCC(C)C1` (configuration not stated), the cytotoxicity at 10 µM is -3.26%.

As for `CC(=O)N[C@@H]1CN(Cc2cccs2)C[C@H]1c1ccc(C)o1`, the cytotoxicity at 10 µM amounted to 6.54%.

On to `Cc1cc(CN2CCCC(Cn3cncn3)C2)no1` (configuration not stated), for which the cytotoxicity at 10 µM is -2.12%.

Regarding `COc1ccnc(N2CCCN(C(=O)CCc3cnn(C)c3)CC2)n1`, the cytotoxicity at 10 µM was 17.7%.
